Legend:
Oryctolagus cuniculus [1] = species: Oryctolagus cuniculus; experiment: In vitro intrinsic activity was determined against rabbit aorta and expressed as negative logarithm of half maximal dose
How it was run: (§1)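 Isolated aortic tissue in a bath aerated with 95% O2/5% CO2 under 2.0 g initial tension, readjusted during a 60–90 min equilibration with bath fluid changed every 10–15 min. Concentrations are final bath concentrations. Peptides are kept as 1 mg/mL stocks in distilled water at -20 °C for up to 14 days and diluted in 0.9% saline just before use.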

Oryctolagus cuniculus [2] = species: Oryctolagus cuniculus; experiment: In vitro intrinsic activity was determined against rabbit aorta and time taken to ralax maximally contracted tissue to 50% was reported; format: functional
How it was run: (§2)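 Aortic strips are held in an aerated (95% O2/5% CO2) bath under 2.0 g tension after a 60–90 min equilibration. At maximal agonist contraction, unbound peptide is removed by several washes and the time for tension to fall back toward the pre-contraction level is recorded. Peptides are diluted in 0.9% saline from 1 mg/mL aqueous stocks immediately before use.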

Oryctolagus cuniculus [3] = species: Oryctolagus cuniculus; experiment: In vitro intrinsic activity was determined against rabbit aorta and percent increase in blood pressure was reported; format: functional
Oryctolagus cuniculus [4] = species: Oryctolagus cuniculus; experiment: In vitro intrinsic activity was determined against rabbit aorta and time taken to ralax maximally contracted tissue to 25% was reported; format: functional; set-up: unit not given beside the values; how it was run: as §2
Oryctolagus cuniculus [5] = species: Oryctolagus cuniculus; experiment: In vitro intrinsic activity was determined against rabbit aorta and expressed as alpha E; format: functional; how it was run: as §1
Oryctolagus cuniculus [6] = species: Oryctolagus cuniculus; experiment: In vitro intrinsic activity was determined against rabbit aorta and expressed as factor F at t3/4; format: functional
Rattus norvegicus [7] = experiment: In vivo intrinsic activity against rat aorta and value was reported as factor between the hypertensin and the compound; format: functional
How it was run: (§3)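 Male Wistar rats (~250 g) are anesthetized with urethane 1.4 g/kg sc, with jugular vein and carotid artery cannulated. Peptides are diluted in 0.9% saline from 1 mg/mL aqueous stocks and injected intravenously. Arterial blood pressure is recorded through the carotid cannula with a pressure transducer.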

Rattus norvegicus [8] = experiment: In vivo intrinsic activity was determined against rat aorta and percent increase in blood pressure was reported; format: functional; how it was run: as §3
Oryctolagus cuniculus [9] = species: Oryctolagus cuniculus; experiment: In vitro intrinsic activity against rabbit aorta and value was reported as factor between the hypertensin and the compound; format: functional; how it was run: as §1
Oryctolagus cuniculus [10] = species: Oryctolagus cuniculus; experiment: In vitro intrinsic activity was determined against rabbit aorta and expressed as factor F at t1/2; format: functional

Row | Compound | pD2 (Oryctolagus cuniculus [1]) | T1/2 (Oryctolagus cuniculus [2]) | Increase in blood pressure (Oryctolagus cuniculus [3]) [%] | T3/4 (Oryctolagus cuniculus [4]) | Alpha E (Oryctolagus cuniculus [5]) | F3/4 (Oryctolagus cuniculus [6]) | Activity Factor (Rattus norvegicus [7]) | Increase in blood pressure (Rattus norvegicus [8]) [%] | Activity (Oryctolagus cuniculus [9]) | F1/2 (Oryctolagus cuniculus [10])
1 | CC[C@H](C)[C@H](NC(=O)[C@H](Cc1ccc(O)cc1)NC(=O)[C@@H](NC(=O)[C@H](CCCN=C(N)N)NC(=O)[C@@H](N)CC(=O)N(C(C)C)C(C)C)C(C)C)C(=O)N[C@@H](Cc1c[nH]cn1)C(=O)N1CCC[C@H]1C(=O)N[C@@H](Cc1ccccc1)C(=O)O [listing 1 of 2 here] | 6.69 |  |  |  |  |  |  |  |  | 
2 | CC[C@H](C)[C@H](NC(=O)[C@H](Cc1ccc(O)cc1)NC(=O)[C@@H](NC(=O)[C@H](CCCN=C(N)N)NC(=O)[C@@H](N)CC(=O)N(C)C)C(C)C)C(=O)N[C@@H](Cc1c[nH]cn1)C(=O)N1CCC[C@@H]1C(=O)N[C@@H](Cc1ccccc1)C(=O)O |  | 6.7 |  |  |  |  |  |  |  | 
3 | CC[C@H](C)[C@H](NC(=O)[C@H](Cc1ccc(O)cc1)NC(=O)[C@@H](NC(=O)[C@H](CCCN=C(N)N)NC(=O)[C@@H](N)CC(=O)N(C)C)C(C)C)C(=O)N[C@@H](Cc1c[nH]cn1)C(=O)N1CCC[C@H]1C(=O)N[C@@H](Cc1ccccc1)C(=O)O [listing 1 of 2 here] | 7.39 |  |  |  |  |  |  |  |  | 
4 | CCCN(CCC)C(=O)C[C@H](N)C(=O)N[C@@H](CCCN=C(N)N)C(=O)N[C@H](C(=O)N[C@@H](Cc1ccc(O)cc1)C(=O)N[C@H](C(=O)N[C@@H](Cc1c[nH]cn1)C(=O)N1CCC[C@@H]1C(=O)N[C@@H](Cc1ccccc1)C(=O)O)[C@@H](C)CC)C(C)C |  | 18.7 |  |  |  |  |  |  |  | 
5 | H-NRVYIHPF-OH | 7.73 | 5 | 100 | 8.7 | 1 | 1 | 1 | 100 | 1 | 1
6 | CC[C@H](C)[C@H](NC(=O)[C@H](Cc1ccc(O)cc1)NC(=O)[C@@H](NC(=O)[C@H](CCCN=C(N)N)NC(=O)[C@@H](N)CC(=O)N(C)C)C(C)C)C(=O)N[C@@H](Cc1c[nH]cn1)C(=O)N1CCC[C@H]1C(=O)N[C@@H](Cc1ccccc1)C(=O)O [listing 2 of 2 here] |  |  | 46 | 20 | 1 | 2.3 | 3.3 | 30 | 2.2 | 1.3
7 | CC[C@H](C)[C@H](NC(=O)[C@H](Cc1ccc(O)cc1)NC(=O)[C@@H](NC(=O)[C@H](CCCN=C(N)N)NC(=O)[C@@H](N)CC(=O)N(C(C)C)C(C)C)C(C)C)C(=O)N[C@@H](Cc1c[nH]cn1)C(=O)N1CCC[C@@H]1C(=O)N[C@@H](Cc1ccccc1)C(=O)O |  | 14.3 |  |  |  |  |  |  |  | 
8 | CC[C@H](C)[C@H](NC(=O)[C@H](Cc1ccc(O)cc1)NC(=O)[C@@H](NC(=O)[C@H](CCCN=C(N)N)NC(=O)[C@@H](N)CC(=O)N(C(C)C)C(C)C)C(C)C)C(=O)N[C@@H](Cc1c[nH]cn1)C(=O)N1CCC[C@H]1C(=O)N[C@@H](Cc1ccccc1)C(=O)O [listing 2 of 2 here] |  |  | 9 | 36.7 | 1 | 4.2 | 14.3 | 7 | 11 | 2.9
9 | CCCN(CCC)C(=O)C[C@H](N)C(=O)N[C@@H](CCCN=C(N)N)C(=O)N[C@H](C(=O)N[C@@H](Cc1ccc(O)cc1)C(=O)N[C@H](C(=O)N[C@@H](Cc1c[nH]cn1)C(=O)N1CCC[C@H]1C(=O)N[C@@H](Cc1ccccc1)C(=O)O)[C@@H](C)CC)C(C)C [listing 1 of 2 here] | 6.93 |  |  |  |  |  |  |  |  | 
10 | CCCN(CCC)C(=O)C[C@H](N)C(=O)N[C@@H](CCCN=C(N)N)C(=O)N[C@H](C(=O)N[C@@H](Cc1ccc(O)cc1)C(=O)N[C@H](C(=O)N[C@@H](Cc1c[nH]cn1)C(=O)N1CCC[C@H]1C(=O)N[C@@H](Cc1ccccc1)C(=O)O)[C@@H](C)CC)C(C)C [listing 2 of 2 here] |  |  | 16 | 44 | 1 | 5.1 | 11.1 | 9 | 6.3 | 3.7
